Laboratory results from ChEMBL document CHEMBL1154647, “Synthesis, spectral characterization and biological evaluation of phosphorylated derivatives of galanthamine” (Eur J Med Chem, 2010).
In brackets after ≈: the same amount, converted by molar mass.

test system: Brain; experiment: Antioxidant activity in Wistar rat brain assessed as reduction in glutathione content; type: functional, tissue-based; conditions: not given
Outline: (§1)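 Wistar rat brain was homogenised 1:40 (w/v) in 0.1 M phosphate buffer, pH 7.4, with 1 mM EDTA. Total glutathione (GSH + GSSG) and reduced GSH were assayed spectrophotometrically from optical density, using net rate against a standard-curve slope and intercept, times a dilution factor. Homogenate protein was measured by the Lowry method.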

| SMILES | EC50 |
| --- | --- |
| COc1ccc2c3c1O[C@H]1C[C@@H](OP(=O)(OP(=O)(O)O)N(CCCl)CCCl)C=C[C@@]31CCN(C)C2 (stereo not given in full) | 2.68 µg/mL (≈ 4.69 µM) |
| COc1ccc2c3c1O[C@H]1C[C@@H](OP(=O)(SCCO)N(CCCl)CCCl)C=C[C@@]31CCN(C)C2 (stereo not given in full) | 1.11 µg/mL (≈ 2.01 µM) |

test system: Brain; experiment: Antioxidant activity in Wistar rat brain assessed as glutathione content; type: functional; conditions: not given; outline: as §1

| SMILES | Activity |
| --- | --- |
| COc1ccc2c3c1O[C@H]1C[C@@H](OP(=O)(OP(=O)(O)O)N(CCCl)CCCl)C=C[C@@]31CCN(C)C2 (stereo not given in full) | 4.72 µg/mL |
| COc1ccc2c3c1O[C@H]1C[C@@H](OP(=O)(SCCO)N(CCCl)CCCl)C=C[C@@]31CCN(C)C2 (stereo not given in full) | 4.92 µg/mL |

target: not listed separately; experiment: Inhibition of superoxide dismutase in Wistar rat brain; type: tissue-based; conditions: not given

| SMILES | EC50 |
| --- | --- |
| COc1ccc2c3c1O[C@H]1C[C@@H](OP(=O)(OP(=O)(O)O)N(CCCl)CCCl)C=C[C@@]31CCN(C)C2 (stereo not given in full) | 1.26 µg/mL (≈ 2.21 µM) |
| COc1ccc2c3c1O[C@H]1C[C@@H](OP(=O)(SCCO)N(CCCl)CCCl)C=C[C@@]31CCN(C)C2 (stereo not given in full) | 1.62 µg/mL (≈ 2.94 µM) |

test system: Staphylococcus aureus; experiment: Antibacterial activity against Staphylococcus aureus at 2 mg/mL after 18 hrs by disc diffusion assay; type: functional; conditions: read-out: IZ
Outline: (§2)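 Bacteria were grown in nutrient broth at 37 °C for 18 h on a rotary shaker at 150 rpm. Compounds were dissolved in DMF. Nutrient agar plates were dried at 35–36 °C for about 30 min, and test strains were spread on the surface. Discs were applied, and plates were inverted and incubated at 37 °C. A DMF blank was run.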

| SMILES | zone of inhibition at 2000 µg/mL |
| --- | --- |
| COc1ccc2c3c1O[C@H]1C[C@@H](OP(=O)(OP(=O)(O)O)N(CCCl)CCCl)C=C[C@@]31CCN(C)C2 (stereo not given in full) | 4.65 mm |
| COc1ccc2c3c1O[C@H]1C[C@@H](OP(=O)(SCCO)N(CCCl)CCCl)C=C[C@@]31CCN(C)C2 (stereo not given in full) | 3.09 mm |

test system: Bacillus subtilis; experiment: Antibacterial activity against Bacillus subtilis at 2 mg/mL after 18 hrs by disc diffusion assay; type: functional; conditions: read-out: IZ; outline: as §2

| SMILES | zone of inhibition at 2000 µg/mL |
| --- | --- |
| COc1ccc2c3c1O[C@H]1C[C@@H](OP(=O)(OP(=O)(O)O)N(CCCl)CCCl)C=C[C@@]31CCN(C)C2 (stereo not given in full) | 4.49 mm |
| COc1ccc2c3c1O[C@H]1C[C@@H](OP(=O)(SCCO)N(CCCl)CCCl)C=C[C@@]31CCN(C)C2 (stereo not given in full) | 3.01 mm |

test system: Escherichia coli; experiment: Antibacterial activity against Escherichia coli at 2 mg/mL after 18 hrs by disc diffusion assay; type: functional; conditions: read-out: IZ; outline: as §2

| SMILES | zone of inhibition at 2000 µg/mL |
| --- | --- |
| COc1ccc2c3c1O[C@H]1C[C@@H](OP(=O)(OP(=O)(O)O)N(CCCl)CCCl)C=C[C@@]31CCN(C)C2 (stereo not given in full) | 4.08 mm |
| COc1ccc2c3c1O[C@H]1C[C@@H](OP(=O)(SCCO)N(CCCl)CCCl)C=C[C@@]31CCN(C)C2 (stereo not given in full) | 2.21 mm |

test system: Brain; experiment: Antioxidant activity in Wistar rat brain assessed as superoxide dismutase content; type: functional; conditions: not given

| SMILES | Activity |
| --- | --- |
| COc1ccc2c3c1O[C@H]1C[C@@H](OP(=O)(OP(=O)(O)O)N(CCCl)CCCl)C=C[C@@]31CCN(C)C2 (stereo not given in full) | 28.14 µg/mL |
| COc1ccc2c3c1O[C@H]1C[C@@H](OP(=O)(SCCO)N(CCCl)CCCl)C=C[C@@]31CCN(C)C2 (stereo not given in full) | 29.55 µg/mL |

target: T1, Catalase (Rattus norvegicus, UniProt P04762); experiment: Inhibition of catalase in Wistar rat brain; conditions: not given
T1 sequence (P04762 whole entry): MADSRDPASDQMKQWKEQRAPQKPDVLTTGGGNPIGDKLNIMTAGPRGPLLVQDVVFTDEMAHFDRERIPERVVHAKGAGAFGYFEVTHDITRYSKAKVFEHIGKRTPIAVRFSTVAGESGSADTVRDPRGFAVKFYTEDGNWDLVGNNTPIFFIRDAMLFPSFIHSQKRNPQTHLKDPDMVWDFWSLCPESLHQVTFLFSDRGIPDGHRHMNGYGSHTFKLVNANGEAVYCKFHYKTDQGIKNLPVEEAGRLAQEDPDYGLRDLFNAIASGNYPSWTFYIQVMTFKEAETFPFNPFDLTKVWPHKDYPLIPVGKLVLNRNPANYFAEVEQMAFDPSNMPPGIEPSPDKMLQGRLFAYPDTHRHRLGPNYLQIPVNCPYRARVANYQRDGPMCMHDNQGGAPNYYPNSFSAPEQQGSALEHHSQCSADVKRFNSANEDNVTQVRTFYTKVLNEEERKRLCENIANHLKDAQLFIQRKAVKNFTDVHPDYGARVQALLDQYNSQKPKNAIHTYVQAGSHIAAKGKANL

| SMILES | EC50 |
| --- | --- |
| COc1ccc2c3c1O[C@H]1C[C@@H](OP(=O)(OP(=O)(O)O)N(CCCl)CCCl)C=C[C@@]31CCN(C)C2 (stereo not given in full) | 2.18 µg/mL (≈ 3.82 µM) |
| COc1ccc2c3c1O[C@H]1C[C@@H](OP(=O)(SCCO)N(CCCl)CCCl)C=C[C@@]31CCN(C)C2 (stereo not given in full) | 1.67 µg/mL (≈ 3.03 µM) |

test system: Brain; experiment: Antioxidant activity in Wistar rat brain assessed as lipid peroxidation; type: functional, tissue-based; conditions: not given

| SMILES | Activity |
| --- | --- |
| COc1ccc2c3c1O[C@H]1C[C@@H](OP(=O)(OP(=O)(O)O)N(CCCl)CCCl)C=C[C@@]31CCN(C)C2 (stereo not given in full) | 74.9 µg/mL |
| COc1ccc2c3c1O[C@H]1C[C@@H](OP(=O)(SCCO)N(CCCl)CCCl)C=C[C@@]31CCN(C)C2 (stereo not given in full) | 71.2 µg/mL |

test system: Klebsiella pneumoniae; experiment: Antibacterial activity against Klebsiella pneumoniae after 18 hrs; type: functional; conditions: not given

| SMILES | MIC |
| --- | --- |
| COc1ccc2c3c1O[C@H]1C[C@@H](OP(=O)(OP(=O)(O)O)N(CCCl)CCCl)C=C[C@@]31CCN(C)C2 (stereo not given in full) | 0.48 µg/mL (≈ 0.84 µM) |
| COc1ccc2c3c1O[C@H]1C[C@@H](OP(=O)(SCCO)N(CCCl)CCCl)C=C[C@@]31CCN(C)C2 (stereo not given in full) | 0.59 µg/mL (≈ 1.07 µM) |

test system: Klebsiella pneumoniae; experiment: Antibacterial activity against Klebsiella pneumoniae at 2 mg/mL after 18 hrs by disc diffusion assay; type: functional; conditions: read-out: IZ; outline: as §2

| SMILES | zone of inhibition at 2000 µg/mL |
| --- | --- |
| COc1ccc2c3c1O[C@H]1C[C@@H](OP(=O)(OP(=O)(O)O)N(CCCl)CCCl)C=C[C@@]31CCN(C)C2 (stereo not given in full) | 3.68 mm |
| COc1ccc2c3c1O[C@H]1C[C@@H](OP(=O)(SCCO)N(CCCl)CCCl)C=C[C@@]31CCN(C)C2 (stereo not given in full) | 6.46 mm |

test system: Escherichia coli; experiment: Antibacterial activity against Escherichia coli after 18 hrs; type: functional; conditions: not given

| SMILES | MIC |
| --- | --- |
| COc1ccc2c3c1O[C@H]1C[C@@H](OP(=O)(OP(=O)(O)O)N(CCCl)CCCl)C=C[C@@]31CCN(C)C2 (stereo not given in full) | 0.42 µg/mL (≈ 0.735 µM) |
| COc1ccc2c3c1O[C@H]1C[C@@H](OP(=O)(SCCO)N(CCCl)CCCl)C=C[C@@]31CCN(C)C2 (stereo not given in full) | 0.26 µg/mL (≈ 0.471 µM) |

test system: Klebsiella pneumoniae; experiment: Antibacterial activity against Klebsiella pneumoniae at 1 mg/mL after 18 hrs by disc diffusion assay; type: functional; conditions: read-out: IZ; outline: as §2

| SMILES | zone of inhibition at 1000 µg/mL |
| --- | --- |
| COc1ccc2c3c1O[C@H]1C[C@@H](OP(=O)(OP(=O)(O)O)N(CCCl)CCCl)C=C[C@@]31CCN(C)C2 (stereo not given in full) | 1.39 mm |
| COc1ccc2c3c1O[C@H]1C[C@@H](OP(=O)(SCCO)N(CCCl)CCCl)C=C[C@@]31CCN(C)C2 (stereo not given in full) | 2.08 mm |

test system: Staphylococcus aureus; experiment: Antibacterial activity against Staphylococcus aureus after 18 hrs; type: functional; conditions: not given

| SMILES | MIC |
| --- | --- |
| COc1ccc2c3c1O[C@H]1C[C@@H](OP(=O)(OP(=O)(O)O)N(CCCl)CCCl)C=C[C@@]31CCN(C)C2 (stereo not given in full) | 0.38 µg/mL (≈ 0.665 µM) |
| COc1ccc2c3c1O[C@H]1C[C@@H](OP(=O)(SCCO)N(CCCl)CCCl)C=C[C@@]31CCN(C)C2 (stereo not given in full) | 0.21 µg/mL (≈ 0.381 µM) |

test system: Brain; experiment: Antioxidant activity in Wistar rat brain assessed as inhibition of lipid peroxidation; type: functional, tissue-based; conditions: not given

| SMILES | EC50 |
| --- | --- |
| COc1ccc2c3c1O[C@H]1C[C@@H](OP(=O)(OP(=O)(O)O)N(CCCl)CCCl)C=C[C@@]31CCN(C)C2 (stereo not given in full) | 1.98 µg/mL (≈ 3.47 µM) |
| COc1ccc2c3c1O[C@H]1C[C@@H](OP(=O)(SCCO)N(CCCl)CCCl)C=C[C@@]31CCN(C)C2 (stereo not given in full) | 1.33 µg/mL (≈ 2.41 µM) |

test system: Brain; experiment: Antioxidant activity in Wistar rat brain assessed as catalase content; type: functional; conditions: not given

| SMILES | Activity |
| --- | --- |
| COc1ccc2c3c1O[C@H]1C[C@@H](OP(=O)(OP(=O)(O)O)N(CCCl)CCCl)C=C[C@@]31CCN(C)C2 (stereo not given in full) | 278.33 µg/mL |
| COc1ccc2c3c1O[C@H]1C[C@@H](OP(=O)(SCCO)N(CCCl)CCCl)C=C[C@@]31CCN(C)C2 (stereo not given in full) | 285.32 µg/mL |

test system: Escherichia coli; experiment: Antibacterial activity against Escherichia coli at 1 mg/mL after 18 hrs by disc diffusion assay; type: functional; conditions: read-out: IZ; outline: as §2

| SMILES | zone of inhibition at 1000 µg/mL |
| --- | --- |
| COc1ccc2c3c1O[C@H]1C[C@@H](OP(=O)(OP(=O)(O)O)N(CCCl)CCCl)C=C[C@@]31CCN(C)C2 (stereo not given in full) | 1.26 mm |
| COc1ccc2c3c1O[C@H]1C[C@@H](OP(=O)(SCCO)N(CCCl)CCCl)C=C[C@@]31CCN(C)C2 (stereo not given in full) | 1.14 mm |

test system: Bacillus subtilis; experiment: Antibacterial activity against Bacillus subtilis at 1 mg/mL after 18 hrs by disc diffusion assay; type: functional; conditions: read-out: IZ; outline: as §2

| SMILES | zone of inhibition at 1000 µg/mL |
| --- | --- |
| COc1ccc2c3c1O[C@H]1C[C@@H](OP(=O)(OP(=O)(O)O)N(CCCl)CCCl)C=C[C@@]31CCN(C)C2 (stereo not given in full) | 2.09 mm |
| COc1ccc2c3c1O[C@H]1C[C@@H](OP(=O)(SCCO)N(CCCl)CCCl)C=C[C@@]31CCN(C)C2 (stereo not given in full) | 1.72 mm |

test system: Bacillus subtilis; experiment: Antibacterial activity against Bacillus subtilis after 18 hrs; type: functional; conditions: not given

| SMILES | MIC |
| --- | --- |
| COc1ccc2c3c1O[C@H]1C[C@@H](OP(=O)(OP(=O)(O)O)N(CCCl)CCCl)C=C[C@@]31CCN(C)C2 (stereo not given in full) | 0.16 µg/mL (≈ 0.28 µM) |
| COc1ccc2c3c1O[C@H]1C[C@@H](OP(=O)(SCCO)N(CCCl)CCCl)C=C[C@@]31CCN(C)C2 (stereo not given in full) | 0.13 µg/mL (≈ 0.236 µM) |

test system: Staphylococcus aureus; experiment: Antibacterial activity against Staphylococcus aureus at 1 mg/mL after 18 hrs by disc diffusion assay; type: functional; conditions: read-out: IZ; outline: as §2

| SMILES | zone of inhibition at 1000 µg/mL |
| --- | --- |
| COc1ccc2c3c1O[C@H]1C[C@@H](OP(=O)(OP(=O)(O)O)N(CCCl)CCCl)C=C[C@@]31CCN(C)C2 (stereo not given in full) | 1.72 mm |
| COc1ccc2c3c1O[C@H]1C[C@@H](OP(=O)(SCCO)N(CCCl)CCCl)C=C[C@@]31CCN(C)C2 (stereo not given in full) | 1.53 mm |
